ChEMBL document CHEMBL3826891, “Cupriphilic compounds to aid in proteasome inhibition” (Bioorg Med Chem Lett, 2016)
Calls of active or inactive are those of the source. No cut-off for these calls is given here.

What was measured:
[1] = biological target: T1, Proteasome Macropain subunit MB1 (Homo sapiens) (UniProt P28074); assay: Inhibition of chymotrypsin like activity of 20S proteasome (unknown origin) using suc-leu-leu-val-tyr-AMC as substrate at 10 uM after 40 mins in presence of 1 uM copper by fluorescence assay
T1 sequence (whole entry): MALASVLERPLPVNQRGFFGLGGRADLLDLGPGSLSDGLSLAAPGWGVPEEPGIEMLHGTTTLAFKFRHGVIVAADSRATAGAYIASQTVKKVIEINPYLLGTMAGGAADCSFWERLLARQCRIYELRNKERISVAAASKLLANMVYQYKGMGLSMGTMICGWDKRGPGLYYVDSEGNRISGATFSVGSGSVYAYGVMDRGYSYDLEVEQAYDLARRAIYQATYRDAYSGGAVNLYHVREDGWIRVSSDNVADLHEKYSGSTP
Procedure, shortened: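 Compound in DMSO, final DMSO below 2%, at 10 µM. Premixed with 1 µM copper chloride in 50 mM Tris pH 7.6 for 40 min with gentle shaking to allow chelation. 20S proteasome and suc-Leu-Leu-Val-Tyr-AMC were then added and incubated 2 h at 37 °C. Substrate cleavage rate was read as fluorescence at 340 nm excitation and 460 nm emission.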

[2] = biological target: T1, Proteasome Macropain subunit MB1 (Homo sapiens); assay: Inhibition of chymotrypsin like activity of 20S proteasome (unknown origin) using suc-leu-leu-val-tyr-AMC as substrate at 10 uM after 40 mins in presence of nickel by fluorescence assay
Procedure, shortened: (§1)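 To test metal selectivity, the chloride of nickel, calcium, iron or zinc replaced copper and was premixed with compound for 40 min with shaking in 50 mM Tris pH 7.6. 20S proteasome and suc-LLVY-AMC were then added and incubated 2 h at 37 °C. Cleavage was read by fluorescence at 340 nm excitation and 460 nm emission.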

[3] = biological target: T1, Proteasome Macropain subunit MB1 (Homo sapiens); assay: Inhibition of chymotrypsin like activity of 20S proteasome (unknown origin) using suc-leu-leu-val-tyr-AMC as substrate at 10 uM after 40 mins in presence of calcium by fluorescence assay; procedure, shortened: as §1
[4] = biological target: T1, Proteasome Macropain subunit MB1 (Homo sapiens); assay: Inhibition of chymotrypsin like activity of 20S proteasome (unknown origin) using suc-leu-leu-val-tyr-AMC as substrate at 10 uM after 40 mins in presence of iron by fluorescence assay; procedure, shortened: as §1
[5] = biological target: T1, Proteasome Macropain subunit MB1 (Homo sapiens); assay: Inhibition of chymotrypsin like activity of 20S proteasome (unknown origin) using suc-leu-leu-val-tyr-AMC as substrate at 10 uM after 40 mins in presence of copper by fluorescence assay
[6] = biological target: T2, Proteasome Macropain subunit MB1 (Homo sapiens, UniProt P28074); assay: Inhibition of chymotrypsin like activity of 20S proteasome (unknown origin) using suc-leu-leu-val-tyr-AMC as substrate after 40 mins in presence of 100 nM copper by fluorescence assay
T2 sequence (P28074 whole entry): T1 sequence (whole entry)
Procedure, shortened: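 Dose-response format in which compound concentration was varied with copper chloride fixed at 100 nM. Compound and copper were pre-equilibrated 40 min with gentle shaking in 50 mM Tris pH 7.6, final DMSO below 2%. 20S proteasome and suc-LLVY-AMC were added and run 2 h at 37 °C. AMC fluorescence was read at 340/460 nm, and IC50 was taken from the curve.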

SMILES	inhibition [1]	inhibition [2]	inhibition [3]	inhibition [4]	inhibition [5]	IC50 [6]
NC(=O)SCC(=O)Nc1ccccc1C(=O)O	> 80%	Active	Active	Active	Active	
O=c1oc2c(cc1O)oc(=O)c1cc(O)c(O)c(O)c12	> 80%	Active	Active	Active	Active	
O=C1COc2c1ccc(O)c2O	> 80%	Active	Active	Active	Active	3 µM
O=C1c2c(O)cc(O)cc2OCC1c1ccc(O)cc1 (stereo unspecified)	> 80%	Active	Active	Active	Active	
CCN(CC)C(=S)SSC(=S)N(CC)CC	92%	Active	Active	Active	Active	
OCc1cc(O)c(CO)nn1	> 80%	Active	Active	Active	Active	
O=C(O)c1ccc(O)c(O)c1	> 80%	Active	Active	Active	Active	
